Measured values reported in ChEMBL document CHEMBL1145257, “Synthesis and antibacterial activity of hydrolytically stable (-)-epicatechin gallate analogues for the modulation of beta-lactam resistance in Staphylococcus aureus” (2005).
Converted amounts (≈) assume the structure as drawn.

Tests used:
Type in all cases: functional
Staphylococcus aureus [1] = test: Minimum inhibitory concentration against methicillin resistant Staphylococcus aureus strain EMRSA 15
Outline: (§1)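 Intrinsic activity by broth microdilution. Inoculum about 10⁴ cfu per well in Mueller-Hinton broth with 2% w/v NaCl, doubling dilutions of compound. MIC read after 24 h at 35 °C. S. aureus ATCC29213 served as standard strain.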

Staphylococcus aureus [2] = test: Minimum inhibitory concentration against methicillin resistant Staphylococcus aureus strain EMRSA 16 in combination with oxacillin; Experiment 1
Outline: (§2)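 Oxacillin MIC measured with test compound held at a fixed 25 mg/L, using doubling dilutions of oxacillin. Broth microdilution with about 10⁴ cfu per well in Mueller-Hinton broth plus 2% w/v NaCl. MIC read after 24 h at 35 °C. S. aureus ATCC29213 served as standard. Two separate experiments reported.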

Staphylococcus aureus [3] = test: Minimum inhibitory concentration against methicillin resistant Staphylococcus aureus strain EMRSA 16 in combination with oxacillin; Experiment 2; outline: as §2
Staphylococcus aureus [4] = test: Minimum inhibitory concentration against methicillin resistant Staphylococcus aureus strain BB 568 in combination with oxacillin; outline: as §2
Staphylococcus aureus [5] = test: Minimum inhibitory concentration against methicillin resistant Staphylococcus aureus strain EMRSA 15 in combination with oxacillin; Experiment 1; outline: as §2
Staphylococcus aureus [6] = test: Minimum inhibitory concentration against methicillin resistant Staphylococcus aureus strain EMRSA 16; outline: as §1
Staphylococcus aureus [7] = test: Minimum inhibitory concentration against methicillin resistant Staphylococcus aureus strain BB 568; outline: as §1
Staphylococcus aureus [8] = test: Minimum inhibitory concentration against methicillin resistant Staphylococcus aureus strain EMRSA 15 in combination with oxacillin; Experiment 2; outline: as §2
Staphylococcus aureus [9] = test: Minimum inhibitory concentration against methicillin resistant Staphylococcus aureus strain BB 568 in combination with oxacillin; Experiment 1; outline: as §2
Staphylococcus aureus [10] = test: Minimum inhibitory concentration against methicillin resistant Staphylococcus aureus strain EMRSA 16 in combination with oxacillin; outline: as §2
Staphylococcus aureus [11] = test: Minimum inhibitory concentration against methicillin resistant Staphylococcus aureus strain BB 568 in combination with oxacillin; Experiment 2; outline: as §2
Staphylococcus aureus [12] = test: Minimum inhibitory concentration against methicillin resistant Staphylococcus aureus strain EMRSA 15 in combination with oxacillin; outline: as §2

| SMILES | MIC (Staphylococcus aureus [1]) [µg/mL] | MIC (Staphylococcus aureus [2]) [µg/mL] | MIC (Staphylococcus aureus [3]) [µg/mL] | MIC (Staphylococcus aureus [4]) [µg/mL] | MIC (Staphylococcus aureus [5]) [µg/mL] | MIC (Staphylococcus aureus [6]) [µg/mL] | MIC (Staphylococcus aureus [7]) [µg/mL] | MIC (Staphylococcus aureus [8]) [µg/mL] | MIC (Staphylococcus aureus [9]) [µg/mL] | MIC (Staphylococcus aureus [10]) [µg/mL] | MIC (Staphylococcus aureus [11]) [µg/mL] | MIC (Staphylococcus aureus [12]) [µg/mL] |
| --- | --- | --- | --- | --- | --- | --- | --- | --- | --- | --- | --- | --- |
| O=C(N[C@H]1Cc2c(O)cc(O)cc2O[C@@H]1c1ccc(O)c(O)c1)c1cc(O)c(O)c(O)c1 | 256 (≈ 580 µM) | 256 | 512 | 64 | 2 | 128 (≈ 290 µM) | 256 (≈ 580 µM) | 4 |  |  |  |  |
| O=C(N[C@@H]1Cc2c(O)cc(O)cc2O[C@@H]1c1ccc(O)c(O)c1)c1cc(O)c(O)c(O)c1 | 256 (≈ 580 µM) |  |  |  |  | 128 (≈ 290 µM) | 256 (≈ 580 µM) |  | 4 | 1 | 8 | ≤ 0.5 |
| Cc1onc(-c2ccccc2)c1C(=O)N[C@@H]1C(=O)N2[C@@H]1SC(C)(C)[C@@H]2C(=O)O [OXACILLIN] | 32 (≈ 79.7 µM) |  |  |  |  | 512 (≈ 1280 µM) | 256 (≈ 638 µM) |  |  |  |  |  |
